# ChEMBL document CHEMBL5126600, “Discovery of the First-in-Class G9a/GLP Covalent Inhibitors” (J Med Chem, 2022)
# Calls of active or inactive are those of the source. The calls are words filed in the database; no cut-off is given here.
# What was measured:
# [1] = target: T1, Histone-lysine N-methyltransferase EHMT2 (Homo sapiens, UniProt Q96KQ7); assay: Inhibition of human G9a (913 to 1193 residues) using H3 peptide as substrate measured upto 45 mins in presence of SAM cofactor
# T1 sequence (Q96KQ7 whole entry): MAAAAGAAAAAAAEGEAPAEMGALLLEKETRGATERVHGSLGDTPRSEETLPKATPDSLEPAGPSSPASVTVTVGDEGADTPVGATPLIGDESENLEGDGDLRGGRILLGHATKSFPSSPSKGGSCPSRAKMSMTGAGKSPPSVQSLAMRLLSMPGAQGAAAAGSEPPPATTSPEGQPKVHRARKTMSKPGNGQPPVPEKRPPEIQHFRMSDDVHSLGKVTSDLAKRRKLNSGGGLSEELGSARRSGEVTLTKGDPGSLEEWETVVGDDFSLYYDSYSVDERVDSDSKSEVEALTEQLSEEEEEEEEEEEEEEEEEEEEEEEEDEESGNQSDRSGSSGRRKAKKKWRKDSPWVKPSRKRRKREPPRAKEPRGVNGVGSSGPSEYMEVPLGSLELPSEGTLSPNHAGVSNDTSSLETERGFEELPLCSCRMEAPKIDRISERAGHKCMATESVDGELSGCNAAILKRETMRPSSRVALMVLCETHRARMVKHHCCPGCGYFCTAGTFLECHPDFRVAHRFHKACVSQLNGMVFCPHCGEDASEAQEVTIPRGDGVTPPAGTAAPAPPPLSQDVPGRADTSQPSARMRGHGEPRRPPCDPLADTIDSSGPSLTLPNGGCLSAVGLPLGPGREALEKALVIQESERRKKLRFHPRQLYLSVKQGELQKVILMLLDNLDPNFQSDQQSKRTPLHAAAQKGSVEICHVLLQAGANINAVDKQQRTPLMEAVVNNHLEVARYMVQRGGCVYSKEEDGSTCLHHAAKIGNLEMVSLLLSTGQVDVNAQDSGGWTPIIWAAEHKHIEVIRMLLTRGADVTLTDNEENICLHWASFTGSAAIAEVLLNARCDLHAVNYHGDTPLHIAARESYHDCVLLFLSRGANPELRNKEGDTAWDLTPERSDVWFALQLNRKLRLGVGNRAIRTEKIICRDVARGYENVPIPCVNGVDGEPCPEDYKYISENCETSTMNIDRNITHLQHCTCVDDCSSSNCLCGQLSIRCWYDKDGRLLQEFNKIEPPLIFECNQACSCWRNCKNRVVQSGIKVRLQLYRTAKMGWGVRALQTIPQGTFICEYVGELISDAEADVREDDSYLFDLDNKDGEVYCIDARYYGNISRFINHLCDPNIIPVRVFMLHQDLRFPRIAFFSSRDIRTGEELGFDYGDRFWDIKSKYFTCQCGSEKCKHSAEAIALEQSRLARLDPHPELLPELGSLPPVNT
# [2] = target: T1, Histone-lysine N-methyltransferase EHMT2; assay: Binding affinity to human G9a (913 to 1193 residues) assessed as dissociation constant by isothermal titration calorimetry method
# Summary of the method: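 Initial 0.4 μL injection, then 13 injections of 500 μM compound from the syringe, stirred at 750 rpm. Experiment time about 50 min. Data fitted to a single binding site model. Mean ± SD of two independent measurements.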
# [3] = target: Histone-lysine N-methyltransferase EZH2 (Homo sapiens) (UniProt Q15910); assay: Inhibition of N-terminal His-tagged EZH2 (2 to 746 residues) (unknown origin) expressed in baculovirus expression system at 1 uM using 3H-SAM as a substrate relative to control
# Summary of the method: (§1)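 Contracted 3H-SAM methyl-transfer scintillation proximity assay against a panel of methyltransferases; compound tested at 1 μM in duplicate; inhibition expressed as percent of control enzyme activity.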
# [4] = target: Histone-lysine N-methyltransferase 2A (Homo sapiens) (UniProt Q03164); assay: Inhibition of N-terminal His-tagged MLL1 (3745 to 3969 residues) (unknown origin) expressed in Escherichia coli at 1 uM using 3H-SAM as a substrate relative to control; summary of the method: as §1
# [5] = target: Histone-lysine N-methyltransferase NSD3 (Homo sapiens) (UniProt Q9BZ95); assay: Inhibition of N-terminal GST tagged NSD3 (1021 to 1322 residues) (unknown origin) expressed in Escherichia coli at 1 uM using 3H-SAM as a substrate relative to control; summary of the method: as §1
# [6] = target: PRMT5/MEP50 complex (Homo sapiens) (UniProt O14744+Q9BQA1); assay: Inhibition of recombinant human N-terminal Flag-tagged PRMT5 (2 to 637 residues)/N-terminal His-tagged MEP50 (2 to 342 residues) expressed in baculovirus expression system at 1 uM using 3H-SAM as a substrate relative to control; summary of the method: as §1
# [7] = target: Protein arginine N-methyltransferase 7 (Homo sapiens) (UniProt Q9NVM4); assay: Inhibition of N-terminal His-tagged full-length recombinant human PRMT7 (2 to 692 residues) expressed in baculovirus expression system at 1 uM using 3H-SAM as a substrate relative to control; summary of the method: as §1
# [8] = target: Protein arginine N-methyltransferase 8 (Homo sapiens) (UniProt Q9NR22); assay: Inhibition of N/C-terminal His-tagged PRMT8 (61 to 394 residues) (unknown origin) expressed in Escherichia coli at 1 uM using 3H-SAM as a substrate relative to control; summary of the method: as §1
# [9] = target: Histone-lysine N-methyltransferase SETD2 (Homo sapiens) (UniProt Q9BYW2); assay: Inhibition of SETD2 (unknown origin) at 1 uM using 3H-SAM as a substrate relative to control; summary of the method: as §1
# [10] = target: N-lysine methyltransferase KMT5A (Homo sapiens) (UniProt Q9NQR1); assay: Inhibition of SETD8 (unknown origin) at 1 uM using 3H-SAM as a substrate relative to control; summary of the method: as §1
# [11] = target: Histone-lysine N-methyltransferase SUV39H2 (Homo sapiens) (UniProt Q9H5I1); assay: Inhibition of N-terminal fusion protein with C-terminal His-tagged SUV39H2 (46 to 410 residues) (unknown origin) expressed in Escherichia coli at 1 uM using 3H-SAM as a substrate relative to control; summary of the method: as §1
# [12] = target: T2, Histone-lysine N-methyltransferase EHMT2 (Homo sapiens) (UniProt Q96KQ7); assay: Inhibition of human G9a (913 to 1193 residues) using H3 peptide as substrate in presence of SAM cofactor by scintillation counting method; conditions: time 5-45 min, TDE = time-dependent effect
# T2 sequence (whole entry): T1 sequence (Q96KQ7 whole entry)
# Summary of the method: (§2)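 Contracted scintillation proximity assay following 3H-methyl transfer from SAM (1 μM) to H3 peptide (0.05 μM) by G9a or GLP (5 nM each), with preincubation times of 5, 15 or 45 min; four replicates.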
# [13] = target: Histone-lysine N-methyltransferase EHMT1 (Homo sapiens) (UniProt Q9H9B1); assay: Inhibition of human GLP (982 to 1266 residues) using H3 peptide as substrate in presence of SAM cofactor by scintillation counting method; conditions: time 5-45 min, TDE = time-dependent effect; summary of the method: as §2
# MDA-MB-231 = assay: Cytotoxicity against human MDA-MB-231 cells after 3 days by CCK-8 assay; type: functional, cell-based; conditions: time 3.0 day
# Summary of the method: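 MDA-MB-231 cells seeded at 1 × 10^4 per well in 96-well plates, exposed to compounds over a range of concentrations for 3 days.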
# Histone-lysine N-methyltransferase NSD3 (Homo sapiens), sequence (Q9BZ95 whole entry, the tested form may be a part): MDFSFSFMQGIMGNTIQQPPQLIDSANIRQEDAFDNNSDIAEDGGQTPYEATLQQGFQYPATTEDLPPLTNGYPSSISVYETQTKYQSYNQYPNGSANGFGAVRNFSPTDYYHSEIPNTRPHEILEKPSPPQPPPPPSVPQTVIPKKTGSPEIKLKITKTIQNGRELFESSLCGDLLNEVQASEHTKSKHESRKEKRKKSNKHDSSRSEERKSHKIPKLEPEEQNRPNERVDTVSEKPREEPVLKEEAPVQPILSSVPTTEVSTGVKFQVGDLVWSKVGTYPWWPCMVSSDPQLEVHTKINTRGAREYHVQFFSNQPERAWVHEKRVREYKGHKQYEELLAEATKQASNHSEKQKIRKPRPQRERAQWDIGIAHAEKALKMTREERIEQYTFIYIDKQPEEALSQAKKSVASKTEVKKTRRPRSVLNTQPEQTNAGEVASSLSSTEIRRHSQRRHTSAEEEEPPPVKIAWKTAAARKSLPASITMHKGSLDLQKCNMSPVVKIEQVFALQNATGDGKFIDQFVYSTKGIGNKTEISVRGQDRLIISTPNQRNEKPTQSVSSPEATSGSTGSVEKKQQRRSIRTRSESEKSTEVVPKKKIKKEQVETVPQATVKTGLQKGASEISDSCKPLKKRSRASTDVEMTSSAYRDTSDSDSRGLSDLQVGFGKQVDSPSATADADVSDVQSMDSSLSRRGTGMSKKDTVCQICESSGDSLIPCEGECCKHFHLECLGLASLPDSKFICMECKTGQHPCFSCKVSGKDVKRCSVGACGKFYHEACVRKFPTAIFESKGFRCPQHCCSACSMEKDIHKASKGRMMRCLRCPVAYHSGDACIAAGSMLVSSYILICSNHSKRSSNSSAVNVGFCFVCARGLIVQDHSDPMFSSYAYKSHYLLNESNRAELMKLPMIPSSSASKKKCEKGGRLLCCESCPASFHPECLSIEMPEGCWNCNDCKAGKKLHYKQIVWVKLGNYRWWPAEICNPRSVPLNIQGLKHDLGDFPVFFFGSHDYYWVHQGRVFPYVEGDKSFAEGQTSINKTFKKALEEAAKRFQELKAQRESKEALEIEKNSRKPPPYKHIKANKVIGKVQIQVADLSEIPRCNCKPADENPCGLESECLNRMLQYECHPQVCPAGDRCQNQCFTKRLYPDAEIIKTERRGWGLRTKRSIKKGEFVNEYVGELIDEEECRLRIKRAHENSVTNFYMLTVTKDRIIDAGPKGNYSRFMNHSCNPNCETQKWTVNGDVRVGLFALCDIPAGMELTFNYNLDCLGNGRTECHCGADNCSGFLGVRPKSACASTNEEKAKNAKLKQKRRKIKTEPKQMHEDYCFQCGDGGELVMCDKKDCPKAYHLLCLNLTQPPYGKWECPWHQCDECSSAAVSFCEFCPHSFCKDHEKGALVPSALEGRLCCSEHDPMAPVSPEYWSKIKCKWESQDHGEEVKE
# Histone-lysine N-methyltransferase SUV39H2 (Homo sapiens), sequence (Q9H5I1 whole entry, the tested form may be a part): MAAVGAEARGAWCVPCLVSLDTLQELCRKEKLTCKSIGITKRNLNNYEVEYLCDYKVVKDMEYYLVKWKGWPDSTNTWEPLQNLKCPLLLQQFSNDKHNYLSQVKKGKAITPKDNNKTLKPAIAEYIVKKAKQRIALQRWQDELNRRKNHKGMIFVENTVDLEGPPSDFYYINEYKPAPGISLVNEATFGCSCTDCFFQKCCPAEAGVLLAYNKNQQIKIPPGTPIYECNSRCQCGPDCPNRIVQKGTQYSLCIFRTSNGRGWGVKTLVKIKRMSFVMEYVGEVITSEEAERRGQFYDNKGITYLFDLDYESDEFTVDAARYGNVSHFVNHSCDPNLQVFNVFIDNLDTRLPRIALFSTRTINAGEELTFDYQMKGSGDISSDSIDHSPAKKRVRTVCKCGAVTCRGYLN
# Protein arginine N-methyltransferase 8 (Homo sapiens), sequence (Q9NR22 2-394 limits assumed): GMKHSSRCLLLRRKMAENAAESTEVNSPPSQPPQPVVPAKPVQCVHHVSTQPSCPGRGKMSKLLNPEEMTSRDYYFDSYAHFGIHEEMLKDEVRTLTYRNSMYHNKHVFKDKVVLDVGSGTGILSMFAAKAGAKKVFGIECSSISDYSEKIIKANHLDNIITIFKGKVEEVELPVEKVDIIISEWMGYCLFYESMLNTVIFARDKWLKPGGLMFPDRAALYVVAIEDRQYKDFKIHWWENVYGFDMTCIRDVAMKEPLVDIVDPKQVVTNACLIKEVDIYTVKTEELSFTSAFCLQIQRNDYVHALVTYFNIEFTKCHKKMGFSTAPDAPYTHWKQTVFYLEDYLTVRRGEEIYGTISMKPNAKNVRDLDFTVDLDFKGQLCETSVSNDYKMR
# Protein arginine N-methyltransferase 7 (Homo sapiens), sequence (Q9NVM4 whole entry, the tested form may be a part): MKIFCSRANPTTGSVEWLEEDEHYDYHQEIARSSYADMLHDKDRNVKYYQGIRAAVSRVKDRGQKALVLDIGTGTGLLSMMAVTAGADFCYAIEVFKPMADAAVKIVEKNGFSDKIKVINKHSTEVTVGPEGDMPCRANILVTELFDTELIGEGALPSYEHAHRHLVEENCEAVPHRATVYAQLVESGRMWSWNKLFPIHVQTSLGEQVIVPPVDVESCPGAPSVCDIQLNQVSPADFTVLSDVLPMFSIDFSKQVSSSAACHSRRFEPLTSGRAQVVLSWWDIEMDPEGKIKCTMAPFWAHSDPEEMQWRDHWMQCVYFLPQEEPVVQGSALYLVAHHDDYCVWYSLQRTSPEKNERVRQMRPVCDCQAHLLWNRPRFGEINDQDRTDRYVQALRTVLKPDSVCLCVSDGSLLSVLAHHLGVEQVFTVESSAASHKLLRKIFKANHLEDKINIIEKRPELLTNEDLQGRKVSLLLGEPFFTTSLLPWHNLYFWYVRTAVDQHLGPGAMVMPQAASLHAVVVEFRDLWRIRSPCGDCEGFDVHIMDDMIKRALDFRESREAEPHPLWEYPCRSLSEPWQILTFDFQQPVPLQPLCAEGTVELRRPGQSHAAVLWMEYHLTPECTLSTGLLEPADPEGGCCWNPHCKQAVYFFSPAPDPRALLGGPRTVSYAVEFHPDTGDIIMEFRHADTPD
# Histone-lysine N-methyltransferase EHMT1 (Homo sapiens), sequence (Q9H9B1 whole entry, the tested form may be a part): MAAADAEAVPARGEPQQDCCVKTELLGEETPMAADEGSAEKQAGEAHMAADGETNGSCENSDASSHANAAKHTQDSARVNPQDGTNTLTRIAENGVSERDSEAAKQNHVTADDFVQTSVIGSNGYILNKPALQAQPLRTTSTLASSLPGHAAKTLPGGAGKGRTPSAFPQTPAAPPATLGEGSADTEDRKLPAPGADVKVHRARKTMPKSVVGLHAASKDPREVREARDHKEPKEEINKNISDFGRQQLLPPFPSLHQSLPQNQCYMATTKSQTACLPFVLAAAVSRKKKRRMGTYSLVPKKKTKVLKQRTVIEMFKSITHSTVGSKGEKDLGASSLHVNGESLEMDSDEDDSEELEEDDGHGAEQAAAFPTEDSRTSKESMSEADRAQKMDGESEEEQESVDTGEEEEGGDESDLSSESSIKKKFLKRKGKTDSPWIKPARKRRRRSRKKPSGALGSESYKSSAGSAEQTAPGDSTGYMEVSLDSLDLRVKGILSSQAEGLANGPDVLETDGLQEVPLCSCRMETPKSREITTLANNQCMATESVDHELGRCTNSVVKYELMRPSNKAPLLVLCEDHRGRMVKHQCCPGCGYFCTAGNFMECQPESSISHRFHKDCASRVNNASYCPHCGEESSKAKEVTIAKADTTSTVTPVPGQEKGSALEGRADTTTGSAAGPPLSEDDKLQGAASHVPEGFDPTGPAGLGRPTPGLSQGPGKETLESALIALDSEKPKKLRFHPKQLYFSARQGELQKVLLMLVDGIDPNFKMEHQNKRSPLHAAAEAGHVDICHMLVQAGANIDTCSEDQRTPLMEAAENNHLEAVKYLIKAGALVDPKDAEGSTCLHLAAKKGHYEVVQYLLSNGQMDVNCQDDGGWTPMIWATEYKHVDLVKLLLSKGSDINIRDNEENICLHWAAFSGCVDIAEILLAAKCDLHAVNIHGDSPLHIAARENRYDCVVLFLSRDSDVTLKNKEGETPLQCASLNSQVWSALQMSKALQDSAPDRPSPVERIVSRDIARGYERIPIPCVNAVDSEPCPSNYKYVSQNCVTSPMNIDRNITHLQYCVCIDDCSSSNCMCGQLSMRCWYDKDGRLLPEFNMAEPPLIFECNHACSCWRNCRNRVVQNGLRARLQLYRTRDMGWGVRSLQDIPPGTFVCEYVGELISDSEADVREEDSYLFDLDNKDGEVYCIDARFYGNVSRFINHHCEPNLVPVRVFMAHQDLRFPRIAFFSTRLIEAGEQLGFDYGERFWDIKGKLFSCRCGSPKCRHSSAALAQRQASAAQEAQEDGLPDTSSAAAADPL
# N-lysine methyltransferase KMT5A (Homo sapiens), sequence (Q9NQR1 whole entry, the tested form may be a part): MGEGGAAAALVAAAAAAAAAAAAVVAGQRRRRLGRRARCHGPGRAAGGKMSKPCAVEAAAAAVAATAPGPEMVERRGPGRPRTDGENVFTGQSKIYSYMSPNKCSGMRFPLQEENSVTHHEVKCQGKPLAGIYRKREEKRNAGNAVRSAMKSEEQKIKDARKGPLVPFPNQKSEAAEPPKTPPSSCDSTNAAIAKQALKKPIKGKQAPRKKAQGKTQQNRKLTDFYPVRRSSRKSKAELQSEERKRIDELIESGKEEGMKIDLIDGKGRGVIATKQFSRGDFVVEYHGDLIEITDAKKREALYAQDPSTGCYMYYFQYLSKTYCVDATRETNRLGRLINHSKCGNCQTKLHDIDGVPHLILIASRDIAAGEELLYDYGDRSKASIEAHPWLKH
smiles,measurement,setting,value
C=CC(=O)Nc1cc(NC2CCN(C(C)C)CC2)c2cc(OC)c(OCCCN3CCCC3)cc2n1,IC50,[1],100 nM
same,Kd,[2],44 nM
same,inhibition,[3],< 50%
same,inhibition,[4],< 50%
same,inhibition,[5],< 50%
same,inhibition,[6],< 50%
same,inhibition,[7],< 50%
same,inhibition,[8],< 50%
same,inhibition,[9],< 50%
same,inhibition,[10],< 50%
same,inhibition,[11],< 50%
same,inhibition,[12],Tde
same,inhibition,[13],Tde
same,Activity,MDA-MB-231,Active
